Assays:
Plasmodium falciparum = experiment: Antiplasmodial activity against chloroquine-sensitive Plasmodium falciparum NF54 by lactate dehydrogenase assay; type: functional, organism-based
How it was run: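 Asexual erythrocyte-stage P. falciparum kept in continuous in vitro culture (modified Trager–Jensen). Activity quantified by parasite lactate dehydrogenase assay (modified Makler method). Triplicate wells, on one or two separate occasions. IC50 from full dose–response curves by nonlinear curve fitting. Chloroquine run as internal standard to monitor conditions.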

[1] = system: Mycobacterium tuberculosis; experiment: Antibacterial activity against Mycobacterium tuberculosis H37Rv ATCC 25618 measured at 24 hrs interval by BACTEC radiometric method; type: functional
How it was run: (§1)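 H37Rv grown in 7H9 with ADC to about 0.16 A600 (one McFarland), inoculated into BACTEC vials and incubated at 37 °C to GI 500 (±50). This primary culture was then dosed with filter-sterilised compound at 10 μM in DMSO (final DMSO 2.5%) and held at 37 °C. Growth was read every 24 h as radiometric CO₂ growth index against controls.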

[2] = system: Mycobacterium tuberculosis; experiment: Antibacterial activity against Mycobacterium tuberculosis H37Rv ATCC 25618 assessed as growth inhibition at 10 uM measured at 24 hrs interval by BACTEC radiometric method relative to control; type: functional; details: for inhibition of growth at 10 µM: Mycobacterium tuberculosis, H37Rv ATCC 25618, 24 h, read-out: GI; how it was run: as §1
[3] = Mycobacterium tuberculosis, H37Rv ATCC 25618, 24 h, read-out: MIC99

Row | Compound | IC50 (Plasmodium falciparum) | MIC99 [1, 3] [µM] | inhibition of growth at 10 µM [2] [%] | also measured
1 | COc1ncnc(NS(=O)(=O)c2ccc(N)cc2)c1OC [SULFADOXINE] | Not Active |  |  | 
2 | CN(C)Cc1ccc(CCCc2ccccc2)cc1O |  | > 10 |  | growth inhibition (GI) [2]: 74%
3 | Cc1cc(NS(=O)(=O)c2ccc(N)cc2)no1 [SULFAMETHOXAZOLE] | Not Active |  |  | 
4 | CN(C)Cc1ccc(CCCc2ccccc2)cc1O.Cl |  |  |  | MIC99 [1]: >10 µM; growth inhibition (GI) [2]: 36%
5 | Oc1cccc(CCCc2ccccc2)c1 | Not Active | > 10 | 94 | 
6 | NS(=O)(=O)c1ccc(NCc2ccc(CCCc3ccccc3)cc2O)cc1 | Not Active | > 10 | 14 | 
7 | Oc1ccc(CCCc2ccccc2)cc1 |  | > 10 | 96 | 
8 | Nc1ccc(S(N)(=O)=O)cc1 [SULFANILAMIDE] | Not Active | > 10 | 0 | 
9 | CN(C)Cc1cc(CCCc2ccccc2)cc(CN(C)C)c1O.Cl.Cl |  |  |  | MIC99 [1]: >10 µM; growth inhibition (GI) [2]: 33%
10 | CN(C)Cc1cc(CCCc2ccccc2)cc(CN(C)C)c1O |  | > 10 | 42 | 
11 | NS(=O)(=O)c1ccc(NCc2cc(CCCc3ccccc3)cc(CNc3ccc(S(N)(=O)=O)cc3)c2O)cc1 |  | > 10 | 0 | 
12 | C[C@H]1[C@H](OC(=O)CCC(=O)O)O[C@@H]2O[C@@]3(C)CC[C@H]4[C@H](C)CC[C@@H]1[C@@]24OO3 [ARTESUNATE] |  |  |  | IC50 (Plasmodium falciparum; Plasmodium falciparum, NF54, read-out: IC50): < 5.2 µM

Source: ChEMBL document CHEMBL4130614, “Synthesis and Bioactivity of Reduced Chalcones Containing Sulfonamide Side Chains” (J Nat Prod, 2018)
